# Columns and labels:
# [1] = target: Vascular endothelial growth factor receptor 1 (Homo sapiens) (UniProt P17948); assay: Binding affinity to wild-type human partial length FLT1 (R781 to F1239 residues) expressed in Escherichia coli BL21 at 1 uM by Kinomescan method relative to control
# [2] = target: Tyrosine-protein kinase FRK (Homo sapiens) (UniProt P42685); assay: Binding affinity to wild-type human partial length FRK (A215 to F503 residues) expressed in Escherichia coli BL21 at 1 uM by Kinomescan method relative to control
# [3] = target: Phosphorylase b kinase gamma catalytic chain, liver/testis isoform (Homo sapiens) (UniProt P15735); assay: Binding affinity to wild-type human partial length PHKG2 (M1 to W300 residues) expressed in Escherichia coli BL21 at 1 uM by Kinomescan method relative to control
# [4] = target: Ephrin type-B receptor 4 (Homo sapiens) (UniProt P54760); assay: Binding affinity to wild-type human partial length EPHB4 (H585 to G892 residues) expressed in Escherichia coli BL21 at 1 uM by Kinomescan method relative to control
# [5] = target: Discoidin domain-containing receptor 2 (Homo sapiens) (UniProt Q16832); assay: Binding affinity to wild-type human partial length DDR2 (V555 to E855 residues) expressed in HEK293 cells at 1 uM by Kinomescan method relative to control; assay type: cell-based
# [6] = target: Serine/threonine-protein kinase OSR1 (Homo sapiens) (UniProt O95747); assay: Binding affinity to wild-type human full length OSR1 (M1 to S527 residues) expressed in HEK293 cells at 1 uM by Kinomescan method relative to control; assay type: cell-based
# Serine/threonine-protein kinase OSR1 (Homo sapiens), sequence (O95747 2-527 limits assumed): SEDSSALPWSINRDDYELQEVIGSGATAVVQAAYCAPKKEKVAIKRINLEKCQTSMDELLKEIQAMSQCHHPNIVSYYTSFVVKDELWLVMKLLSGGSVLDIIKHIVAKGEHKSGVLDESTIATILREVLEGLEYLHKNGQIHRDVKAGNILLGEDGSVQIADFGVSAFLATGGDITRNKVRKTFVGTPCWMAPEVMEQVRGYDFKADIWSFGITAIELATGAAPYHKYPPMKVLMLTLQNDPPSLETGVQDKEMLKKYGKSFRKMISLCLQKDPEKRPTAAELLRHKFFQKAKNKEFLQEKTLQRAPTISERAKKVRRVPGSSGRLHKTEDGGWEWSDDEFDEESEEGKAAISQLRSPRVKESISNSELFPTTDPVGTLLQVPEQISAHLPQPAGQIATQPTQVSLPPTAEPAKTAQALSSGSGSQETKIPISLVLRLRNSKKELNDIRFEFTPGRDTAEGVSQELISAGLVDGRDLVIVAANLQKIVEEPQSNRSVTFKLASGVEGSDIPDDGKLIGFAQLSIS
# Method in brief: (§1)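 Kinome-wide competition binding panel run by an outside provider, with each compound tested at a single concentration. Activity is read against the kinase panel.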
# [7] = target: Peripheral plasma membrane protein CASK (Homo sapiens) (UniProt O14936); assay: Binding affinity to wild-type human partial length CASK (M1 to H315 residues) expressed in HEK293 cells at 1 uM by Kinomescan method relative to control; assay type: cell-based
# [8] = target: Rho-associated protein kinase 1 (Homo sapiens) (UniProt Q13464); assay: Binding affinity to wild-type human partial length ROCK1 (M1 to R415 residues) expressed in HEK293 cells at 1 uM by Kinomescan method relative to control; assay type: cell-based
# [9] = target: Cyclin-dependent kinase 15 (Homo sapiens) (UniProt Q96Q40); assay: Binding affinity to wild-type human full length PFTAIRE2 (M1 to W384 residues) expressed in Escherichia coli BL21 at 1 uM by Kinomescan method relative to control; method in brief: as §1
# [10] = target: Receptor-interacting serine/threonine-protein kinase 4 (Homo sapiens) (UniProt P57078); assay: Binding affinity to wild-type human partial length RIPK4 (M1 to V303 residues) expressed in HEK293 cells at 1 uM by Kinomescan method relative to control; assay type: cell-based
# [11] = target: Serine/threonine-protein kinase 26 (Homo sapiens) (UniProt Q9P289); assay: Binding affinity to wild-type human full length MST4 (M1 to P416 residues) expressed in HEK293 cells at 1 uM by Kinomescan method relative to control; assay type: cell-based
# Method in brief: (§2)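 Run as one kinome-wide competition binding panel with each compound at a single fixed concentration. Results were plotted as a kinome-wide selectivity map.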
# [12] = target: Epidermal growth factor receptor (Homo sapiens) (UniProt P00533); assay: Binding affinity to human partial length EGFR L747-T751del/Sins mutant expressed in Escherichia coli BL21 at 1 uM by Kinomescan method relative to control
# [13] = target: RAC-gamma serine/threonine-protein kinase (Homo sapiens) (UniProt Q9Y243); assay: Binding affinity to wild-type human partial length AKT3 expressed in Escherichia coli BL21 at 1 uM by Kinomescan method relative to control; method in brief: as §1
# [14] = target: Serine/threonine-protein kinase RIO2 (Homo sapiens) (UniProt Q9BVS4); assay: Binding affinity to wild-type human partial length RIOK2 (M1 to D313 residues) expressed in HEK293 cells at 1 uM by Kinomescan method relative to control; assay type: cell-based
# [15] = target: Mitogen-activated protein kinase 13 (Homo sapiens) (UniProt O15264); assay: Binding affinity to wild-type human full length p38-delta (M1 to L365 residues) expressed in Escherichia coli BL21 at 1 uM by Kinomescan method relative to control; method in brief: as §1
# [16] = target: G protein-coupled receptor kinase 3 (Homo sapiens) (UniProt P35626); assay: Binding affinity to wild-type human full length GRK3 (M1 to L688 residues) expressed in HEK293 cells at 1 uM by Kinomescan method relative to control; assay type: cell-based; method in brief: as §2
# G protein-coupled receptor kinase 3 (Homo sapiens), sequence (P35626 whole entry, the tested form may be a part): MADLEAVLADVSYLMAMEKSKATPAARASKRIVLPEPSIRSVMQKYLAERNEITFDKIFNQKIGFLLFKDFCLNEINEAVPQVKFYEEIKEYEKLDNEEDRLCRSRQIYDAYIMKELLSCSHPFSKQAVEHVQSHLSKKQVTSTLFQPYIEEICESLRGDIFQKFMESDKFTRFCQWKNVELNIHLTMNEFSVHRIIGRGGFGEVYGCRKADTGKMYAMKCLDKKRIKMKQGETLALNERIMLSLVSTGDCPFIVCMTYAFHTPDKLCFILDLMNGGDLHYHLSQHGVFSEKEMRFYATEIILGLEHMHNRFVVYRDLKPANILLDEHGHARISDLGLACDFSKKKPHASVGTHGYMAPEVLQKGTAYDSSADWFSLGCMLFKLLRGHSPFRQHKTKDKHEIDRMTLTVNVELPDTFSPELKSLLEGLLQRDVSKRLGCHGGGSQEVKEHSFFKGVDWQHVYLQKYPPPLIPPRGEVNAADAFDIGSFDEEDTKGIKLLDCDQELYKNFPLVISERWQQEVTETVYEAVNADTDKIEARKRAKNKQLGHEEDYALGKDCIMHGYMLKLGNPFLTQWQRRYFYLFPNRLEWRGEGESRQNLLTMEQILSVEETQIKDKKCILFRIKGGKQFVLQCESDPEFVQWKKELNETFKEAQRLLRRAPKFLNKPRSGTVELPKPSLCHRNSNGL
# [17] = target: Serine/threonine-protein kinase 33 (Homo sapiens) (UniProt Q9BYT3); assay: Binding affinity to wild-type human full length STK33 (M1 to L514 residues) expressed in Escherichia coli BL21 at 1 uM by Kinomescan method relative to control; method in brief: as §1
# Serine/threonine-protein kinase 33 (Homo sapiens), sequence (Q9BYT3 whole entry, looked up, the tested form may be a part): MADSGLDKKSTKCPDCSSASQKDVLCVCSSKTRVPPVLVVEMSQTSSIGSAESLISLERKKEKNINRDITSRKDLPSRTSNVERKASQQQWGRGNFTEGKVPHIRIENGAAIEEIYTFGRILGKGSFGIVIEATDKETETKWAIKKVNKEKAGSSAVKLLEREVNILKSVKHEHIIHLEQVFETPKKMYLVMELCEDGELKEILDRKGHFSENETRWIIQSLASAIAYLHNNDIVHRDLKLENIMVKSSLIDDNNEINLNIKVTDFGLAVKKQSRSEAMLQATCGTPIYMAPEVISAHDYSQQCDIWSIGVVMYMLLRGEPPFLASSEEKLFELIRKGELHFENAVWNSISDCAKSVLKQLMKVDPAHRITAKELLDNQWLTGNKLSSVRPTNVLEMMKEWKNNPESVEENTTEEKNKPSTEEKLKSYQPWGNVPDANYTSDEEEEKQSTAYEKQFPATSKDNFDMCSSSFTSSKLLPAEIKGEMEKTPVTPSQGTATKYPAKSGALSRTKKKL
# [18] = target: MAP kinase-interacting serine/threonine-protein kinase 1 (Homo sapiens) (UniProt Q9BUB5); assay: Binding affinity to wild-type human full length MKNK1 (M1 to L424 residues) expressed in HEK293 cells at 1 uM by Kinomescan method relative to control; assay type: cell-based; method in brief: as §2
# [19] = target: Mitogen-activated protein kinase 11 (Homo sapiens) (UniProt Q15759); assay: Binding affinity to wild-type human full length p38-beta (M1 to Q364 residues) expressed in Escherichia coli BL21 at 1 uM by Kinomescan method relative to control; method in brief: as §1
# [20] = target: Dual serine/threonine and tyrosine protein kinase (Homo sapiens) (UniProt Q6XUX3); assay: Binding affinity to wild-type human full length RIPK5 (M1 to T929 residues) expressed in HEK293 cells at 1 uM by Kinomescan method relative to control; assay type: cell-based
# [21] = test system: Phosphatidylinositol 4,5-bisphosphate 3-kinase catalytic subunit alpha isoform (Homo sapiens), P42336 [Q546K]; assay: Binding affinity to human partial length PIK3CA Q546K mutant (R108 to N1068 residues) expressed in HEK293 cells at 1 uM by Kinomescan method relative to control; assay type: cell-based
# HEK293 = assay: Binding affinity to wild-type Mycobacterium tuberculosis partial length PKNB (M1 to G279 residues) expressed in HEK293 cells at 1 uM by Kinomescan method relative to control; assay type: cell-based
# [22] = target: Tyrosine-protein kinase ABL2 (Homo sapiens) (UniProt P42684); assay: Binding affinity to wild-type human ABL2 (A248 to G542 residues) expressed in Escherichia coli BL21 at 1 uM by Kinomescan method relative to control
# Tyrosine-protein kinase ABL2 (Homo sapiens), sequence (P42684 whole entry, the tested form may be a part): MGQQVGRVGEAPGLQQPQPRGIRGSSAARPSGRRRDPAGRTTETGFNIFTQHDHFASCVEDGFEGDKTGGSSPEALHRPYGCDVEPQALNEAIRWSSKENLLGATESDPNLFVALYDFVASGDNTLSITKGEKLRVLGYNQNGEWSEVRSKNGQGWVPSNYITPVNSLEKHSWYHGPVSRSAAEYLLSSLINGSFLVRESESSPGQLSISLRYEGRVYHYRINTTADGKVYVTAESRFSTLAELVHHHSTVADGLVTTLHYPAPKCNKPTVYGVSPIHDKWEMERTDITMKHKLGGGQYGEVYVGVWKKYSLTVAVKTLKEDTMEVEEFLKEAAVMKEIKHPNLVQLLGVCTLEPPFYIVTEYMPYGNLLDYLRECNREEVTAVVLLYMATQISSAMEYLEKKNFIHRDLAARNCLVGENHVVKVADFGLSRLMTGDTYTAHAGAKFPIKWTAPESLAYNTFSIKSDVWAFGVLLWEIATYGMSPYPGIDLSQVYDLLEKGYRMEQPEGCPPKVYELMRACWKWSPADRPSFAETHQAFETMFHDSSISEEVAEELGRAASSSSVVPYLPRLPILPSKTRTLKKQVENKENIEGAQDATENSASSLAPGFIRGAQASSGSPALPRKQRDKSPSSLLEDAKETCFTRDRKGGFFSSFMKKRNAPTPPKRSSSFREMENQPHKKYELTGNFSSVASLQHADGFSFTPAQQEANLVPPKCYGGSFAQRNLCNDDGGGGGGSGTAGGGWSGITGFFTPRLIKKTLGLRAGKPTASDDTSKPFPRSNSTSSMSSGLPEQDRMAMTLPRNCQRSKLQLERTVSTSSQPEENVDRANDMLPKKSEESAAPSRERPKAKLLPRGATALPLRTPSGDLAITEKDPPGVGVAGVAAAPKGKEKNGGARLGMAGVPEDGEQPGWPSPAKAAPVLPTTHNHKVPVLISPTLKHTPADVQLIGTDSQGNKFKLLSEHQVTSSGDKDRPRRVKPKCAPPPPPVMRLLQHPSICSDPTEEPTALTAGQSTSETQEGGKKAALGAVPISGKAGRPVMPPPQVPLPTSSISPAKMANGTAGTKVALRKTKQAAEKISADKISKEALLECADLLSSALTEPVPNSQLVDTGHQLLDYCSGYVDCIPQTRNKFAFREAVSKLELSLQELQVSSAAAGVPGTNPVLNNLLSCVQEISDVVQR
# [23] = target: Protein kinase C eta type (Homo sapiens) (UniProt P24723); assay: Binding affinity to wild-type human partial length PRKCH (S324 to P683 residues) expressed in Escherichia coli BL21 at 1 uM by Kinomescan method relative to control
# Protein kinase C eta type (Homo sapiens), sequence (P24723 whole entry, the tested form may be a part): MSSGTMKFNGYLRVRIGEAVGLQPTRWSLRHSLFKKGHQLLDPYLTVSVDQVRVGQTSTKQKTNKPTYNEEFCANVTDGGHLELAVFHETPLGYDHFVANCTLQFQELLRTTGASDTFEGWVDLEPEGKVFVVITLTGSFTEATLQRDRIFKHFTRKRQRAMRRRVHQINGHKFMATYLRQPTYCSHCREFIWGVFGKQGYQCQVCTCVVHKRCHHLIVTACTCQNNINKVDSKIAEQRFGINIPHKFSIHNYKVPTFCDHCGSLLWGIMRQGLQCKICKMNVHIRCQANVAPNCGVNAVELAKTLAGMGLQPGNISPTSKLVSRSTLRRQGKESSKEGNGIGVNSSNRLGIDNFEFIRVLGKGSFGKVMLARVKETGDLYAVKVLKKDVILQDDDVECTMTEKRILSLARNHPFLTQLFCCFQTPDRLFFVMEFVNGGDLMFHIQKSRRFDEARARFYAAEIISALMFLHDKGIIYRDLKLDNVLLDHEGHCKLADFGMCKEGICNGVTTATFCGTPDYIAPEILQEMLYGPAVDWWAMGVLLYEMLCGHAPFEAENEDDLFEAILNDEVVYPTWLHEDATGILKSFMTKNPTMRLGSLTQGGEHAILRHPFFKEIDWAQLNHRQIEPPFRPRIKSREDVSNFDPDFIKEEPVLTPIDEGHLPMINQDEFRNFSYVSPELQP
# [24] = target: Receptor-interacting serine/threonine-protein kinase 1 (Homo sapiens) (UniProt Q13546); assay: Binding affinity to wild-type human partial length RIPK1 (M1 to K305 residues) expressed in Escherichia coli BL21 at 1 uM by Kinomescan method relative to control
# Receptor-interacting serine/threonine-protein kinase 1 (Homo sapiens), sequence (Q13546 whole entry, the tested form may be a part): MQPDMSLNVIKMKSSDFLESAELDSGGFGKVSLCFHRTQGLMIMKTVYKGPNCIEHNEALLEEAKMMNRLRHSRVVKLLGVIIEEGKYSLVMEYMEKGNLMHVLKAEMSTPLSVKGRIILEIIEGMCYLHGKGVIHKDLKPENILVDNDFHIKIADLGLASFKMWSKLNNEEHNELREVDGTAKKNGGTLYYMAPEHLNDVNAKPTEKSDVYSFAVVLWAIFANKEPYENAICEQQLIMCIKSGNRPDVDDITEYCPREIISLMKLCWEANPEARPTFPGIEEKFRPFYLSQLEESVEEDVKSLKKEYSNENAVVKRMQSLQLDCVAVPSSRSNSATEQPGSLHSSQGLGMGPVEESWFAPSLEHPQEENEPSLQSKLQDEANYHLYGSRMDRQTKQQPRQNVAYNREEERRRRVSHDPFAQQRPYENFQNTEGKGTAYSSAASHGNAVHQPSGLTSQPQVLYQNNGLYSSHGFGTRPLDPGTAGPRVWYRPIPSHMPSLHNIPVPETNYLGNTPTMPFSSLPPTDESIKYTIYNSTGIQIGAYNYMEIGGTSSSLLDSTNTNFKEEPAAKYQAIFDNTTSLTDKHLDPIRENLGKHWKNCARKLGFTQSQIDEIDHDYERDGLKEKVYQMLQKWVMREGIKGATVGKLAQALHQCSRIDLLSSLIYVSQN
# [25] = target: Ribosomal protein S6 kinase alpha-3 (Homo sapiens) (UniProt P51812); assay: Binding affinity to wild-type human partial length C-terminal RSK3 kinase domain 2 (V403 to K700 residues) expressed in Escherichia coli BL21 at 1 uM by Kinomescan method relative to control
# Ribosomal protein S6 kinase alpha-3 (Homo sapiens), sequence (P51812 whole entry, the tested form may be a part): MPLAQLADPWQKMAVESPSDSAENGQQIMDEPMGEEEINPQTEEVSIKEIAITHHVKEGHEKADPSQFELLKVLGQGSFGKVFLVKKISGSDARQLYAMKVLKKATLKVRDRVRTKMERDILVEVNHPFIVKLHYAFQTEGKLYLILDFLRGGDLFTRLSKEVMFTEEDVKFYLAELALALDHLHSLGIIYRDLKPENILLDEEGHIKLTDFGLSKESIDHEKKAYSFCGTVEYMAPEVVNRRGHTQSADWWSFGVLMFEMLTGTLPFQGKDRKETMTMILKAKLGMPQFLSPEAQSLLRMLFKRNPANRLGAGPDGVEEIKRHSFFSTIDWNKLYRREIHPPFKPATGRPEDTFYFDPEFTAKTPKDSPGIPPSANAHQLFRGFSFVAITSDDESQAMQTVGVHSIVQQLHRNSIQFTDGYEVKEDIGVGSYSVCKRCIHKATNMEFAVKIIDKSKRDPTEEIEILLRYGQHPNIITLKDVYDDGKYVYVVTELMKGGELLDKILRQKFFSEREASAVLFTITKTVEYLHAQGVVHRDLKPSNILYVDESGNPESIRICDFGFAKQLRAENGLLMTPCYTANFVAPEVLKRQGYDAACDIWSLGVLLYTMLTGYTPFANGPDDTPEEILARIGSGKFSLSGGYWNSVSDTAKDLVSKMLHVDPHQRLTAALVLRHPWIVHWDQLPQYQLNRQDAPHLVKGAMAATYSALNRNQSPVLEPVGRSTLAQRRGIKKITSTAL
compound,measurement,setting,value
CCC(=O)Nc1ccc(C(=O)Nc2ccc(Nc3ncc4c(n3)N(C)c3ccc(C)cc3C(=O)N4C)cc2)cc1,Activity,[1],91%
same,Activity,[2],100%
same,Activity,[3],88%
same,Activity,[4],100%
same,Activity,[5],89%
same,Activity,[6],90%
same,Activity,[7],80%
same,Activity,[8],72%
same,Activity,[9],100%
same,Activity,[10],86%
same,Activity,[11],98%
same,Activity,[12],89%
same,Activity,[13],100%
same,Activity,[14],58%
same,Activity,[15],97%
same,Activity,[16],70%
same,Activity,[17],79%
same,Activity,[18],96%
same,Activity,[19],100%
same,Activity,[20],68%
same,Activity,[21],78%
same,Activity,HEK293,68%
same,Activity,[22],78%
same,Activity,[23],100%
same,Activity,[24],86%
same,Activity,[25],85%
C=CC(=O)Nc1ccc(C(=O)Nc2ccc(Nc3ncc4c(n3)N(C)c3ccc(C)cc3C(=O)N4C)cc2)cc1,Activity,[1],87%
same,Activity,[2],95%
same,Activity,[3],100%
same,Activity,[4],95%
same,Activity,[5],96%
same,Activity,[6],99%
same,Activity,[7],97%
same,Activity,[8],100%
same,Activity,[9],99%
same,Activity,[10],91%
same,Activity,[11],100%
same,Activity,[12],81%
same,Activity,[13],83%
same,Activity,[14],93%
same,Activity,[15],84%
same,Activity,[16],100%
same,Activity,[17],99%
same,Activity,[18],95%
same,Activity,[19],89%
same,Activity,[20],96%
same,Activity,[21],77%
same,Activity,HEK293,94%
same,Activity,[22],95%
same,Activity,[23],100%
same,Activity,[24],100%
same,Activity,[25],100%
